Here are results for two compounds from ChEMBL document CHEMBL3243962, “Antileukemic activity of derivatives of 1,2-dimethyl-3,4-bis(hydroxymethyl)-5-phenylpyrrole bis(N-methylcarbamate)” (J Med Chem, 1979).

Active and inactive are the calls of the source.

One data set has as its system Staphylococcus epidermidis. The data set can be described thus: Antimicrobial activity against Staphylococcus epidermidis ATCC 12228 at 1 mg after 24 hrs by disk sensitivity assay. The data set is classed as functional, organism-based.
Settings: not given
The essentials:
(§1)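 Bacteria grown 24 h in trypticase soy broth; 1 mL used to seed a lawn on trypticase soy agar. Sterile 6 mm paper disks carrying 1 mg test compound placed on agar, incubated 24 h at 37 °C, then zone of inhibition around each disk measured.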
For `CNC(=O)OCc1c(COC(=O)NC)c(-c2ccc(F)cc2)n(C)c1C`, the result was Active.

In the case of `CNC(=O)OCc1c(COC(=O)NC)c(-c2ccc(OC)cc2)n(C)c1C`, the result was Active.

Another data set concerns Mus musculus. The data set can be described thus: Toxicity in mouse P388 cells allografted CD2F1 mouse assessed as body weight loss at 100 mg/kg, ip of total 9 doses starting 24 hrs post tumor inoculation measured on day 5 of inoculation relative to control. The note with it: in vivo. The data set is classed as organism-based. More on the design: dose 100 mg/kg, route intraperitoneal. The gist of the method: (§2)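 Male CD2F1 mice inoculated ip with 6×10^6 P388 leukemia cells. Compounds given ip as distilled water–Tween 80 suspension, nine daily doses starting 24 h after inoculation; six mice per dose group. Treated-minus-control body-weight change (T − C) and toxicity-day survivors recorded on day 5 (4 days after first dose).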
As to `CNC(=O)OCc1c(COC(=O)NC)c(-c2ccc(F)cc2)n(C)c1C`, the Activity was 1.8 g.

For the compound `CNC(=O)OCc1c(COC(=O)NC)c(-c2ccc(OC)cc2)n(C)c1C`, the Activity is on record as 5.5 g.

A further data set has as its system Mus musculus. Description: Toxicity in mouse P388 cells allografted CD2F1 mouse assessed as body weight loss at 50 mg/kg, ip of total 9 doses starting 24 hrs post tumor inoculation measured on day 5 of inoculation relative to control. More on the design: dose 50 mg/kg, route intraperitoneal. The note with it: in vivo. The data set is classed as organism-based. The gist of the method: as §2
Take `CNC(=O)OCc1c(COC(=O)NC)c(-c2ccc(F)cc2)n(C)c1C`: the Activity stood at 5.1 g.

`CNC(=O)OCc1c(COC(=O)NC)c(-c2ccc(OC)cc2)n(C)c1C`: the Activity stood at 4.4 g.

The test system of a further data set is Mus musculus. Description: Toxicity in mouse P388 cells allografted CD2F1 mouse assessed as body weight loss at 25 mg/kg, ip of total 9 doses starting 24 hrs post tumor inoculation measured on day 5 of inoculation relative to control. The data set is classed as organism-based. The note with it: in vivo. The arrangement: dose 25 mg/kg, route intraperitoneal. The gist of the method: as §2
For `CNC(=O)OCc1c(COC(=O)NC)c(-c2ccc(F)cc2)n(C)c1C`, the Activity stood at 3.9 g.

For `CNC(=O)OCc1c(COC(=O)NC)c(-c2ccc(OC)cc2)n(C)c1C`, the Activity is on record as 3.4 g.

In a further data set the test system is Mus musculus. Description: Toxicity in mouse P388 cells allografted CD2F1 mouse assessed as body weight loss at 12.5 mg/kg, ip of total 9 doses starting 24 hrs post tumor inoculation measured on day 5 of inoculation relative to control. The data set is classed as organism-based. The arrangement: dose 12.5 mg/kg, route intraperitoneal. The conditions noted are these: in vivo. The gist of the method: as §2
On to `CNC(=O)OCc1c(COC(=O)NC)c(-c2ccc(F)cc2)n(C)c1C`, for which the Activity came to 4.3 g.

Consider `CNC(=O)OCc1c(COC(=O)NC)c(-c2ccc(OC)cc2)n(C)c1C`, for which the Activity came to 3.2 g.

The test system of the next data set is Mus musculus. The data set can be described thus: Toxicity in mouse P388 cells allografted CD2F1 mouse assessed as body weight loss at 6.25 mg/kg, ip of total 9 doses starting 24 hrs post tumor inoculation measured on day 5 of inoculation relative to control. The data set is classed as organism-based. The arrangement: dose 6.25 mg/kg, route intraperitoneal. The conditions noted are these: in vivo. The gist of the method:
as §2
As to `CNC(=O)OCc1c(COC(=O)NC)c(-c2ccc(F)cc2)n(C)c1C`, the Activity was 2.4 g.

Consider `CNC(=O)OCc1c(COC(=O)NC)c(-c2ccc(OC)cc2)n(C)c1C`, for which the Activity is 2.4 g.

The subject of another data set is Mus musculus. The data set can be described thus: Toxicity in mouse P388 cells allografted CD2F1 mouse assessed as mouse survival at 100 mg/kg, ip of total 9 doses starting 24 hrs post tumor inoculation measured on day 5 of inoculation relative to control. The data set is classed as organism-based. More on the design: dose 100 mg/kg, route intraperitoneal. The note with it: in vivo. The gist of the method:
(§3)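 Male CD2F1 mice bearing ip P388 leukemia (6×10^6 cells) were dosed ip with nine daily doses in distilled water–Tween 80 suspension, starting 24 h after inoculation. Survivors per group of 6 were counted on day 5, i.e. 4 days after the first dose. Body-weight change of treated minus control mice was also recorded.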
Regarding `CNC(=O)OCc1c(COC(=O)NC)c(-c2ccc(F)cc2)n(C)c1C`, the Activity result is “Toxic”.

For the next data set, the system named is Mus musculus. Description: Toxicity in mouse P388 cells allografted CD2F1 mouse assessed as mouse survival at 50 mg/kg, ip of total 9 doses starting 24 hrs post tumor inoculation measured on day 5 of inoculation relative to control. The data set is classed as organism-based. More on the design: dose 50 mg/kg, route intraperitoneal. The note with it: in vivo. The essentials: as §3
Turning to `CNC(=O)OCc1c(COC(=O)NC)c(-c2ccc(F)cc2)n(C)c1C`, the Activity result is “Non-toxic”.

Take `CNC(=O)OCc1c(COC(=O)NC)c(-c2ccc(OC)cc2)n(C)c1C`: the Activity entry is “Non-toxic”.

A further data set deals with Mus musculus. The data set can be described thus: Toxicity in mouse P388 cells allografted CD2F1 mouse assessed as mouse survival at 25 mg/kg, ip of total 9 doses starting 24 hrs post tumor inoculation measured on day 5 of inoculation relative to control. The arrangement: dose 25 mg/kg, route intraperitoneal. The data set is classed as organism-based. The note with it: in vivo. The gist of the method:
as §3
With `CNC(=O)OCc1c(COC(=O)NC)c(-c2ccc(F)cc2)n(C)c1C`, the Activity result is recorded as “Non-toxic”.

Turning to `CNC(=O)OCc1c(COC(=O)NC)c(-c2ccc(OC)cc2)n(C)c1C`, the Activity entry is “Non-toxic”.

Another data set has as its system Mus musculus. The data set can be described thus: Toxicity in mouse P388 cells allografted CD2F1 mouse assessed as mouse survival at 12.5 mg/kg, ip of total 9 doses starting 24 hrs post tumor inoculation measured on day 5 of inoculation relative to control. The data set is classed as organism-based. More on the design: dose 12.5 mg/kg, route intraperitoneal. The note with it: in vivo. The gist of the method: as §3
For the compound `CNC(=O)OCc1c(COC(=O)NC)c(-c2ccc(F)cc2)n(C)c1C`, the Activity result is on record as “Non-toxic”.

As for `CNC(=O)OCc1c(COC(=O)NC)c(-c2ccc(OC)cc2)n(C)c1C`, the Activity entry is given as “Non-toxic”.

The test system of a further data set is Mus musculus. Description: Toxicity in mouse P388 cells allografted CD2F1 mouse assessed as mouse survival at 6.25 mg/kg, ip of total 9 doses starting 24 hrs post tumor inoculation measured on day 5 of inoculation relative to control. More on the design: dose 6.25 mg/kg, route intraperitoneal. The note with it: in vivo. The data set is classed as organism-based. The gist of the method: as §3
Take `CNC(=O)OCc1c(COC(=O)NC)c(-c2ccc(F)cc2)n(C)c1C`: the Activity result is “Non-toxic”.

For the compound `CNC(=O)OCc1c(COC(=O)NC)c(-c2ccc(OC)cc2)n(C)c1C`, the Activity entry is reported as “Non-toxic”.

For a further data set, the system named is Staphylococcus aureus. Description: Antimicrobial activity against Staphylococcus aureus ATCC 25923 at 1 mg after 24 hrs by disk sensitivity assay. The data set is classed as functional, organism-based.
Settings: not given
The essentials:
as §1
For `CNC(=O)OCc1c(COC(=O)NC)c(-c2ccc(F)cc2)n(C)c1C`, the result was Active.

`CNC(=O)OCc1c(COC(=O)NC)c(-c2ccc(OC)cc2)n(C)c1C`: the outcome was Active.

The subject of a further data set is P388. The data set can be described thus: Antitumor activity against mouse P388 cells allografted in CD2F1 mouse assessed as increase in mouse survival at 100 mg/kg, ip of total 9 doses starting 24 hrs post tumor inoculation measured on day 5 of inoculation relative to control. The data set is classed as functional. The conditions noted are these: route intraperitoneal. The gist of the method: (§4)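 Male CD2F1 mice inoculated ip with 6×10^6 P388 leukemia cells. Dosing was ip as a suspension in distilled water–Tween 80, nine daily doses starting 24 h after inoculation. Activity was read as median survival time of treated vs control mice (% T/C); % T/C ≥ 120 was considered significant. Groups were 6 mice.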
In the case of `CNC(=O)OCc1c(COC(=O)NC)c(-c2ccc(OC)cc2)n(C)c1C`, the T/C (usually the result in the treated group divided by that in the control group, in per cent) is listed as <70%.

In a further data set the test system is P388. The data set can be described thus: Antitumor activity against mouse P388 cells allografted in CD2F1 mouse assessed as increase in mouse survival at 50 mg/kg, ip of total 9 doses starting 24 hrs post tumor inoculation measured on day 5 of inoculation relative to control. The conditions noted are these: route intraperitoneal. The data set is classed as functional. The gist of the method:
as §4
As for `CNC(=O)OCc1c(COC(=O)NC)c(-c2ccc(F)cc2)n(C)c1C`, the T/C turned out to be 132%.

`CNC(=O)OCc1c(COC(=O)NC)c(-c2ccc(OC)cc2)n(C)c1C`: the T/C was determined as 152%.

A further data set relates to P388. The data set can be described thus: Antitumor activity against mouse P388 cells allografted in CD2F1 mouse assessed as increase in mouse survival at 25 mg/kg, ip of total 9 doses starting 24 hrs post tumor inoculation measured on day 5 of inoculation relative to control. The data set is classed as functional. The note with it: route intraperitoneal. The gist of the method:
as §4
For `CNC(=O)OCc1c(COC(=O)NC)c(-c2ccc(F)cc2)n(C)c1C`, the T/C came to 150%.

Consider `CNC(=O)OCc1c(COC(=O)NC)c(-c2ccc(OC)cc2)n(C)c1C`, for which the T/C came out at 145%.

The next data set has as its system P388. The data set can be described thus: Antitumor activity against mouse P388 cells allografted in CD2F1 mouse assessed as increase in mouse survival at 12.5 mg/kg, ip of total 9 doses starting 24 hrs post tumor inoculation measured on day 5 of inoculation relative to control. The data set is classed as functional. The conditions noted are these: route intraperitoneal. The gist of the method:
as §4
Consider `CNC(=O)OCc1c(COC(=O)NC)c(-c2ccc(F)cc2)n(C)c1C`, for which the T/C came out at 130%.

For `CNC(=O)OCc1c(COC(=O)NC)c(-c2ccc(OC)cc2)n(C)c1C`, the T/C was 138%.

Another data set concerns P388. The data set can be described thus: Antitumor activity against mouse P388 cells allografted in CD2F1 mouse assessed as increase in mouse survival at 6.25 mg/kg, ip of total 9 doses starting 24 hrs post tumor inoculation measured on day 5 of inoculation relative to control. The data set is classed as functional. The note with it: route intraperitoneal. The gist of the method:
as §4
On to `CNC(=O)OCc1c(COC(=O)NC)c(-c2ccc(F)cc2)n(C)c1C`, for which the T/C amounted to 134%.

For `CNC(=O)OCc1c(COC(=O)NC)c(-c2ccc(OC)cc2)n(C)c1C`, the T/C is given as 135%.
